Source: PubChem BioAssay AID2152 (The Scripps Research Institute Molecular Screening Center, 2009)
In all, about 2,300 compounds went through this assay and about 25 (1%) were called active. This is one part of a sample in which actives are shown more often than they occur.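 How the source made its calls: active means mean inhibition over three replicate wells above the hit threshold derived in the earlier primary screen (cut at about 45% in these data); inactive means the rest.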

system: Hepatitis C virus core protein (core106 dimerization); assay: inhibitors of HCV core protein dimerization, confirmation, biochemical, TR-FRET, triplicate (AID 2152); settings: TR-FRET GST-/Flag-core106 dimerization, HTRF; at 5 µM; hits give high values;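 further: 0% = DMSO wells and 100% = unlabelled core106 competitor control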
Procedure, shortened: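 Test system – GST- and Flag-tagged HCV core106 peptides, dimerization via antibody TR-FRET · Amount – 17 nM Flag- plus 13.5 nM GST-core106 · Schedule – 4 h incubation, 22.5 °C · Compound dosing – one 5 µM dose, 0.5% DMSO · Detection – TR-FRET, 340 nm excitation, 671/617 nm emission · Reagent – Eu(K)-anti-GST plus XL665-anti-FLAG antibodies · Read-out basis – percent inhibition from emission ratio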

Row | Compound | inhibition
1 | C=C(NC(=O)C(=C)NC(=O)c1csc(C2=NC3c4csc(n4)C4NC(=O)c5csc(n5)C([C@@](C)(O)C(C)O)NC(=O)C5CSC(=N5)/C(=C\C)NC(=O)C(C(C)O)NC(=O)c5csc(n5)[C@]3(CC2)NC(=O)C(C)NC(=O)C(=C)NC(=O)C(C)NC(=O)C(C(C)CC)NC2C=Cc3c(C(C)O)cc(nc3C2O)C(=O)OC4C)n1)C(N)=O (stereo partly drawn) | 47.5% (active)
2 | Cc1cc(Br)c2nc3c(c(C(=O)O)c2c1)CCCCC3 | 46.4% (active)
3 | CN(CC(=O)Nc1ccc(F)cc1)C(=O)c1cc(-c2ccco2)nc2ccccc12 | 13.3% (inactive)
4 | COc1ccc(CC(=O)OCC(=O)Nc2ncc(Cl)cc2Cl)cc1 | -1.83% (inactive)
5 | CC(=O)Nc1ccc(NC(=O)c2ccc(COc3ccccc3)cc2)cc1 | -12.8% (inactive)
6 | C/C=C\C=C/C(=O)Nc1cccc(C2=NOC3(C2)C[C@@H](C(N)=O)N(C(=O)/C=C/CC)C3)c1 (stereo partly drawn) | 5.44% (inactive)
7 | COC(=O)c1ccccc1NC(=O)CN1C(=O)C2CCCN2c2ncc(Cl)cc21 (stereo not drawn) | 4.11% (inactive)
8 | CSc1nc(SCC(=O)NCc2ccco2)c2c3c(sc2n1)CN(C)CC3 | 20.1% (inactive)
9 | O=C(Nc1ccccc1)c1ccc(Nc2c([N+](=O)[O-])cc([N+](=O)[O-])c3ccccc23)cc1 | 1.02% (inactive)
10 | O=C(NCCN1C(=O)S/C(=C\c2ccc(Cl)c(Cl)c2)C1=O)c1ccc2c(c1)C(=O)N(Cc1ccncc1)C2=O | 6.43% (inactive)
11 | COc1ccc(OC)c(-c2csc(NC(=O)CSc3ccc([N+](=O)[O-])cc3)n2)c1 | -0.57% (inactive)
12 | COC(=O)/C=c1/s/c(=C(\C#N)C(=O)NCc2ccco2)n(-c2ccc(C)cc2)c1=O | -4.05% (inactive)
13 | CCOc1cc(/C=N/NC(N)=O)cc(Br)c1OCC(=O)Nc1cccc2ccccc12 | 2.46% (inactive)
14 | C=CCn1c(C)cc(C(=O)COC(=O)c2ccc3c(c2)NC(=O)CS3)c1C | -0.86% (inactive)
15 | Cc1cc(C#N)c(C)n1-c1cc(S(=O)(=O)N2CCOCC2)ccc1N1CCCC1 | 2.12% (inactive)
16 | CC1(C)Cc2c(C#N)c(N3CCN(C(=O)c4ccccc4Cl)CC3)nc(-c3ccco3)c2CS1 | 16.3% (inactive)
17 | N#Cc1c(-c2cccc(F)c2)cc(-c2ccccc2)nc1Br | 9.78% (inactive)
18 | N#C/C(=N\Nc1ccc(S(=O)(=O)N2CCc3ccccc32)cc1)C(N)=S | -0.77% (inactive)
19 | C=CCn1nnc2sc3c(c2c1=O)CCC(C)C3 (stereo not drawn) | -1.29% (inactive)
20 | Cc1ccccc1N1CC(C(=O)Nc2nnc(SCc3ccccn3)s2)CC1=O (stereo not drawn) | 0.24% (inactive)
21 | CCN(CC(=O)Nc1c(F)cccc1F)C(=O)/C=C/c1ccc2ccccc2n1 | 62.5% (active)
22 | O=C(COC(=O)c1cccc(S(=O)(=O)N2CCc3ccccc3C2)c1)NCc1ccco1 | 2.63% (inactive)
23 | O=c1cc(-c2ccccc2Cl)c2c([nH]1)CCC2 | -2.22% (inactive)
24 | Cc1ccc(-c2csc(N3N=C(c4ccccc4)/C(=C\c4ccc(N(C)C)cc4)C3=O)n2)cc1 | 1.99% (inactive)
25 | COc1ccccc1/C=C/C=c1\sc2nc(=O)c(Cc3ccccc3)nn2c1=O | 46.4% (active)
26 | O=C1C(Cc2ccccc2)S/C(=N/N=C/c2ccco2)N1c1ccccc1 (stereo not drawn) | -8.03% (inactive)
27 | Cc1ccc(C2C(C#N)=C(N)SC(N)=C2C#N)c(C)c1 | 58% (active)

Row | Compound | inhibition
28 | Cc1cc(C(=O)CSc2nnc(-c3ccc(OC(F)F)cc3)o2)c(C)n1Cc1cccs1 | -10.5% (inactive)
29 | O=C(O)C/C(=C\c1cc(Cl)c2c(c1)OCO2)c1nc2ccccc2s1 | 4.02% (inactive)
30 | CCOC(=O)c1ccc(NC(=O)COc2ccc(-n3cnnn3)cc2)cc1 | 3.21% (inactive)
31 | COc1ccc(C=O)cc1COc1ccc(F)cc1F | -6.06% (inactive)
32 | Cc1ccc(Cc2c(C)nc3nc(SCC(=O)NCCCN4CCCCCC4)nn3c2C)cc1 | 89.8% (active)
33 | CN1CCc2c(sc3c2c(=O)n(-c2ccccc2)c2nnc(SCc4ccccc4)n32)C1 | 3.83% (inactive)
34 | CCN(CC)c1ccc(/C=N/NC(=O)Cc2nnc(NC(=O)Nc3ccccc3)s2)cc1 | -1.4% (inactive)
35 | COc1ccc(/C=N/NC(=O)c2nn(-c3ccc(Cl)cc3)c(=O)c3c(N)scc23)cc1 | 9.33% (inactive)
36 | CC(=O)c1ccc(NC(=O)/C(=C\c2ccccc2)NC(=O)/C=C/c2ccccc2)cc1 | -3.84% (inactive)
37 | Cc1ccc(C)c(NC(=O)CN(C)C(=O)c2cccc(-n3cccc3)c2)c1 | 4.94% (inactive)
38 | CC1CCc2sc(C(=O)N/N=C/c3ccc([N+](=O)[O-])cc3)cc2C1 (stereo not drawn) | -11.5% (inactive)
39 | NC(=O)c1ccsc1NC(=O)COC(=O)/C=C/c1ccc([N+](=O)[O-])cc1 | 7.73% (inactive)
40 | Cc1ccc2c(c1C)NC(C(=O)O)C1CC=CC21 (stereo not drawn) | 17.4% (inactive)
41 | O=C(NCc1ccco1)C1Cc2ccccc2CN1S(=O)(=O)c1ccccc1F (stereo not drawn) | 18.4% (inactive)
42 | Cc1ccc(NC(=O)N(Cc2ccc3c(c2)OCO3)Cc2cc3cc4c(cc3[nH]c2=O)OCCO4)cc1 | 2.67% (inactive)
43 | CC1(O)C(=O)C=C2C=C(c3ccc(C#N)cc3)OC=C2C1=O (stereo not drawn) | 55% (active)
44 | CCn1cc([N+](=O)[O-])c(C(=O)N2N=C(c3cccc4ccccc34)CC2c2ccccc2O)n1 (stereo not drawn) | 7.15% (inactive)
45 | O=C(NCc1ccco1)C(c1ccco1)N(C(=O)Cn1nnc2ccccc21)c1ccc2c(c1)CCC2 (stereo not drawn) | 6.56% (inactive)
46 | C/C=C\C=C/C(=O)Nc1cccc(C2=NOC3(C2)C[C@@H](C(N)=O)N(C(=O)[C@H]2CCC(=O)N2)C3)c1 (stereo partly drawn) | -14.3% (inactive)
47 | Cc1cc(C)c(S(=O)(=O)N2CCOC2CNC(=O)C(=O)NCCc2ccc(S(N)(=O)=O)cc2)c(C)c1 (stereo not drawn) | -0.31% (inactive)
48 | CCc1ccc(-c2csc(NC(=O)C3=NN(c4ccccc4)C(=O)CC3)n2)cc1 | -3.1% (inactive)
49 | COc1cccc2c1NC(C(=O)O)C1CC=CC21 (stereo not drawn) | 8.1% (inactive)
50 | O=C(c1ccco1)N1CCN(c2nc(C3CC3)nc3c2nnn3Cc2ccccc2Cl)CC1 | -2.25% (inactive)
51 | O=C(Nc1ccc(Cl)c([N+](=O)[O-])c1)c1cnccn1 | 6.55% (inactive)
52 | COC(=O)c1ccc(Oc2coc3cc(OCc4cnn(-c5ccccc5)c4)ccc3c2=O)cc1 | -4.6% (inactive)
53 | O=C(c1cc(-c2ccccn2)nc2ccc(Br)cc12)N1CCN(S(=O)(=O)c2ccccc2)CC1 | 17% (inactive)
